Assay results taken from publication PMC10864842 (Saudi Pharmaceutical Journal : SPJ, 2024).
“And” between values parts separate entries of the source, which are not always exact repeats. Equal entries are not always repeated. Where two headings read alike, the source gives them in different places.

Key:
PI3Kδ = PI3Kδ (Homo sapiens, UniProt O00329); assay: PI3Kδ inhibition assay; format: biochemical
[1] = MTT assay on oral epithelial normal cells; format: cell-based
How it was run: (§1)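 Cells kept in DMEM with 10% (v/v) FBS and 1% (v/v) streptomycin/penicillin at 37 °C and 5% CO2. About 10^4 cells/ml were seeded and grown for 24 h. Test compounds in DMSO were added at 6.25, 12.5, 25, 50 and 100 µg/ml for 24 and 48 h. Medium was replaced with 5 mg/mL MTT for 3–4 h. Formazan was dissolved in acidified isopropanol and read at 630 nm. Viability is expressed as % of untreated cells.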

KSP ATPase [2] = target: T1, KSP ATPase (Homo sapiens, UniProt P52732); assay: Microtubule-activated KSP ATPase kinetic assay; format: biochemical
T1 sequence (P52732 1-1056): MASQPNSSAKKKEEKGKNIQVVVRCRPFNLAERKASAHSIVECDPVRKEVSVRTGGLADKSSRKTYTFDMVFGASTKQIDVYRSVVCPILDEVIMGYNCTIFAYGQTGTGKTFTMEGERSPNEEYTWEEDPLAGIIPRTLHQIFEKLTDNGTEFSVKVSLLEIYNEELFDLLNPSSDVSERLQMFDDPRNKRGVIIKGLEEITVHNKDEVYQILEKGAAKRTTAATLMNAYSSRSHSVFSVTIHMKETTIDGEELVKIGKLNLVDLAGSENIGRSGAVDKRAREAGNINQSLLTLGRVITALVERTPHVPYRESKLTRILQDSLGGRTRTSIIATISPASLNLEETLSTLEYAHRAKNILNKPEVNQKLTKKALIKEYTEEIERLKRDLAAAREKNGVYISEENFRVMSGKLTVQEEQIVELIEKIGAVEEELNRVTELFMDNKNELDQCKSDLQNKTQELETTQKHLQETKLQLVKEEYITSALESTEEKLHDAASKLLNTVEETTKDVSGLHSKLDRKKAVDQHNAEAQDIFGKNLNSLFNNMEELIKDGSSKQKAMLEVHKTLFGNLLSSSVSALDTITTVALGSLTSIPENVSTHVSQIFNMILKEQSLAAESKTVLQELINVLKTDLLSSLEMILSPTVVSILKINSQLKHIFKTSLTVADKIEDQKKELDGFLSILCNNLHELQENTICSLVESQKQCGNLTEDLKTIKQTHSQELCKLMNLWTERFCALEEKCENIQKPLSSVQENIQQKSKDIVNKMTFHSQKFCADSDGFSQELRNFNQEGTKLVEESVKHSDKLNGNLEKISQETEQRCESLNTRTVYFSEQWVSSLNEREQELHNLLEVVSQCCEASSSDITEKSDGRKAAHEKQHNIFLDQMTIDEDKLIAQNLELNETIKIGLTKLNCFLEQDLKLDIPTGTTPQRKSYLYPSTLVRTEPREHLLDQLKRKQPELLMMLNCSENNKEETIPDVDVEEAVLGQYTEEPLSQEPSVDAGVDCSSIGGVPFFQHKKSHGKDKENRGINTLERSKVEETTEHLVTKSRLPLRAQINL

MDA-MB-231 cells [3] = assay: DNA fragmentation by gel electrophoresis; format: cell-based; settings: post-treatment
How it was run: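 MDA-MB-231 cells kept in DMEM with 10% FBS and 1% streptomycin/penicillin at 37 °C, 5% CO2. Genomic DNA was extracted with a commercial kit from cells before and after test compound treatment, and its quality was checked by nanodrop. DNA plus 1X loading dye was run on agarose gel, viewed under a UV transilluminator and imaged on a gel documentation system. Doxorubicin served as reference.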

MDA-MB-231 cells [4] = assay: qRT-PCR relative gene expression of P53, BAX and BCL-2; format: cell-based; settings: MDA-MB-231, 48 h
How it was run: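 RNA was extracted from cells after 48 h of treatment with test compound, and its purity was checked by nanodrop. P53, BAX and BCL-2 expression was normalised to β-actin as the housekeeping gene. Treated and untreated cells were compared by ANOVA.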

KSP ATPase [5] = target: T1, KSP ATPase; assay: Microtubule-activated KSP ATPase end-point assay; format: biochemical; settings: read-out: KSP ATPase inhibition [%]
MDA-MB-231 cells [6] = assay: Annexin V-FITC/PI flow cytometry; format: cell-based; settings: MDA-MB-231, Annexin V-FITC & PI, post-treatment
How it was run: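 MDA-MB-231 cells were kept in DMEM with 10% FBS and 1% streptomycin/penicillin at 37 °C under 5% CO2. Cells were treated with the test compound for 48 h, with doxorubicin as the standard and untreated cells for comparison. Cells were then harvested, rinsed, suspended in PBS, stained with Annexin V-FITC/PI and held 20 min in the dark before flow cytometry. Early apoptosis was Annexin V+/PI−; late apoptosis was Annexin V+/PI+.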

[7] = test system: MDA-MB-231 breast cancer cells; assay: MTT assay on MDA-MB-231 cells; format: cell-based; settings: Homo sapiens
How it was run: as §1

MDA-MB-231 cells [8] = assay: Morphological study by inverted microscope; format: cell-based; settings: 48 h
How it was run: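 MDA-MB-231 cells were grown in DMEM with 10% FBS and 1% streptomycin/penicillin at 37 °C, 5% CO2. They were treated with varying concentrations of test compound for 48 h and examined by inverted light microscopy. Phenotypic changes were scored as cell shrinkage, apoptotic body formation and membrane blebbing.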

Sequence of PI3Kδ (O00329 whole entry): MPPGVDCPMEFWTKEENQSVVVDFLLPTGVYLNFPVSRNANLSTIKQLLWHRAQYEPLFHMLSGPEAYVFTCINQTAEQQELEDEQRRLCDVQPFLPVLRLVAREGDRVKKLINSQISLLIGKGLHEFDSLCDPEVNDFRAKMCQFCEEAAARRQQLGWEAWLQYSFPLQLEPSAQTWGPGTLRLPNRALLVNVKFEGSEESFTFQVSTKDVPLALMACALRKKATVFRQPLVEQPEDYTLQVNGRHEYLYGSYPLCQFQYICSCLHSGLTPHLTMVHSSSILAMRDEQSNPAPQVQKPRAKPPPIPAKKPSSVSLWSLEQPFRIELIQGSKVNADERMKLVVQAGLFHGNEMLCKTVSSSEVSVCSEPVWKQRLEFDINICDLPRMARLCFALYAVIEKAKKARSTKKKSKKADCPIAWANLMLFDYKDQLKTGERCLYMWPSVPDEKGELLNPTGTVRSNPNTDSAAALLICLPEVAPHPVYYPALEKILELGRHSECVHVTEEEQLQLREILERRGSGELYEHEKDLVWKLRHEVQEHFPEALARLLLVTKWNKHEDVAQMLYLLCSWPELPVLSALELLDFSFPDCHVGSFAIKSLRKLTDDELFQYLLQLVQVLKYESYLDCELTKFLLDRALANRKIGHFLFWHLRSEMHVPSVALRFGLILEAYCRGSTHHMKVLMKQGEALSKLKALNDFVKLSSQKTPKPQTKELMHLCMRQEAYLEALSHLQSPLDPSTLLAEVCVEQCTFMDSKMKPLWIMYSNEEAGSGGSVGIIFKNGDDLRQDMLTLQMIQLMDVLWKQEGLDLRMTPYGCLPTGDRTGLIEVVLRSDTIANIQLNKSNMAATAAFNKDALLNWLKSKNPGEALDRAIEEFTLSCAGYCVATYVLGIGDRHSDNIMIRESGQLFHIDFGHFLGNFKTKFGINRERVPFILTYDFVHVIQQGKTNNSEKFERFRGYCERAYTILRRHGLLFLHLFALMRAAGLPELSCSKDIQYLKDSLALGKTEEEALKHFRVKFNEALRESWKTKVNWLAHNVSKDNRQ
Sequence of PI3Kδ (P27986 whole entry partner): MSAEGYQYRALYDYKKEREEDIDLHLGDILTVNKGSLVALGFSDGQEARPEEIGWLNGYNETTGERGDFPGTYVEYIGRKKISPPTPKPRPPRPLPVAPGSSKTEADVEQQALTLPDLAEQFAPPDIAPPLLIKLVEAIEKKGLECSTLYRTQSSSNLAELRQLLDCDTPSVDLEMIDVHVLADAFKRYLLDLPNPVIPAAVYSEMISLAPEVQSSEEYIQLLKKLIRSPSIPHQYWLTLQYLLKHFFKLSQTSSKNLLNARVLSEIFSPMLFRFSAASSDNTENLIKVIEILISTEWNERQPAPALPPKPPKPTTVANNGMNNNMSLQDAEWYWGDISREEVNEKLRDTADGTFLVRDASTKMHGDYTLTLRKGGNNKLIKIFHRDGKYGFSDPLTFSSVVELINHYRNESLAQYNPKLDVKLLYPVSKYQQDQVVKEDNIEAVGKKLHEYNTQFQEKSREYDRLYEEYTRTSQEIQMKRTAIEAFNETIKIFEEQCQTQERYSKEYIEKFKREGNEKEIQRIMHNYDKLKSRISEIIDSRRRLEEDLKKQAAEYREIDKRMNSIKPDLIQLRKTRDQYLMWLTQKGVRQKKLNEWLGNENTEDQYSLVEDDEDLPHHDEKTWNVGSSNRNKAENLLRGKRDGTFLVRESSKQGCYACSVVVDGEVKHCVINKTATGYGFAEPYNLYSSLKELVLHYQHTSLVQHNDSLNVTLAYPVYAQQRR

O=c1c2cc(Cl)ccc2nc(SCc2ccc(F)cc2)n1-c1ccc(F)cc1 [Compound 3e, 6-Chloro-2-((4-fluorobenzyl)thio)-3-(4-fluorophenyl)quinazolin-4(3H)-one]
IC50 (PI3Kδ): 0.0454 ± 0.00205 µM | IC50 at 48 h [1]: 92.1 µg/mL and 222 µM | IC50 (KSP ATPase [2]): 0.0684 µM | DNA fragmentation (MDA-MB-231 cells [3]): internucleosomal fragmentation was noticed | Relative gene expression of BAX (MDA-MB-231 cells [4]): significant overexpression | Relative gene expression of BCL-2 (MDA-MB-231 cells [4]): downregulation | Relative gene expression of P53 (MDA-MB-231 cells [4]): significant overexpression | inhibition at 2 µM (KSP ATPase [5]): 93.3 ± 2.1% | Number of cells in the early and late apoptosis versus untreated cells (MDA-MB-231 cells [6]): significant increase | IC50 ([7]; MDA-MB-231, 24 h, read-out: IC50 after 24 h (µM)): 21.5 µM | IC50 ([7]; MDA-MB-231, 24 h, read-out: IC50 after 24 h in µg/mL): 8.94 ± 0.08 µg/mL | IC50 ([7]; MDA-MB-231, 48 h, read-out: IC50 after 48 h (µM)): 9.97 µM | IC50 ([7]; MDA-MB-231, 48 h, read-out: IC50 after 48 h in µg/mL): 4.14 ± 0.11 µg/mL | Morphological changes of treated cells (MDA-MB-231 cells [8]): cell shrinkage, apoptotic bodies formation, and membrane blebbing
